# Source: PubChem BioAssay AID1453 (NMMLSC, 2008)
# Some of the results follow. Calls of active or inactive are those of the source.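 Rule for the calls: active = inhibition above 50%; inactive = the rest.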
# Biological target: Broad substrate specificity ATP-binding cassette transporter ABCG2 (Homo sapiens) (UniProt Q9UNQ0)
# Assay: blockers of JC-1 export by ABCG2 – single point, IgMXP3 cells, ABCB1 counter-screen paired, confirmation (AID 1453);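 note: 0% = DMSO wells and 100% = nicardipine pump inhibitor wells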
# Conditions: JC-1 efflux, flow cytometry, at 6.6 µM, stronger effect = higher value
# Outline: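 Assay system: Drug-resistant IgMXP3 cells expressing human ABCG2 | Quantity: 3 million cells/mL final | Technique: Flow cytometry, median fluorescence at 530 nm | Compound dosing: Single test compound dose, 6.6 µM final | Times: 10 min end-over-end mixing at 25 °C before reading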
# Broad substrate specificity ATP-binding cassette transporter ABCG2 (Homo sapiens), sequence (Q9UNQ0 whole entry, looked up): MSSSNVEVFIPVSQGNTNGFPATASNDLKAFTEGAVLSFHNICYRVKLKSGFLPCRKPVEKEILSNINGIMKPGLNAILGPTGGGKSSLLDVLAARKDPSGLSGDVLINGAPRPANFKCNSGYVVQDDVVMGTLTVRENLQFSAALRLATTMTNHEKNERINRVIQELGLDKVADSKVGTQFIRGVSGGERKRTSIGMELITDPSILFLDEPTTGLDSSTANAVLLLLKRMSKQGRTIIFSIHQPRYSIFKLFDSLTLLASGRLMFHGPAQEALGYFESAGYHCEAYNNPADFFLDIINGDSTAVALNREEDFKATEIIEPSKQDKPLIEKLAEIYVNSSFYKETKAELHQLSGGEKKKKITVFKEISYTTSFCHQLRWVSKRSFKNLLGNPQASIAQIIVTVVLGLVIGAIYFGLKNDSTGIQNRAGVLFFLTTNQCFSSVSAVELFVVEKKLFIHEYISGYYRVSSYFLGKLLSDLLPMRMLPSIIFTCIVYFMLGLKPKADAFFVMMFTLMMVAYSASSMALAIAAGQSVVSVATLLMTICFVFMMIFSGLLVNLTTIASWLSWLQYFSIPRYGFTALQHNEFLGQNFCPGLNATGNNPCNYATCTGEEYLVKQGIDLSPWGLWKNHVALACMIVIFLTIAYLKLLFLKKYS
smiles,measurement,value
COC(=O)COc1cc(C)cc2oc(=O)c3c(c12)CCCC3,inhibition,22.6% (inactive)
